In ChEMBL document CHEMBL5154939, “Improved Binding Affinity and Pharmacokinetics Enable Sustained Degradation of BCL6 In Vivo” (J Med Chem, 2022):
In brackets after ≈: the same amount, converted by molar mass. Activity calls are given as the source filed them. The rule behind the calls is not given here.

Tests used:
[1] = target: T1, B-cell lymphoma 6 protein (Homo sapiens, UniProt P41182); experiment: Degradation of BCL6 in human OCI-Ly1 cells incubated for 2 hrs by MSD assay; type: cell-based
Procedure, shortened: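 Lysates were read by MSD sandwich immunoassay (goat capture, rabbit detection anti-BCL6, electrochemiluminescence). Signal was normalised to DMSO (high) and a reference degrader control at 2 μM (low). DC50 came from a four-parameter logistic fit, with Dmax reported.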

[2] = Clearance in BALB/c mouse at 1 mg/kg, iv or 5 mg/kg, po measured after 6 hrs post-dose by ESI-LCMS/MS based UPLC analysis relative to hepatic blood flow; type: ADME, organism-based; settings: in vivo
[3] = Cmax in BALB/c mouse at 1 mg/kg, iv or 5 mg/kg, po measured after 6 hrs post-dose by ESI-LCMS/MS based UPLC analysis; type: ADME, organism-based; parameters: time 6 hrs, dose 5 mg/kg, route po; settings: in vivo
[4] = Passive membrane permeability of compound in phosphate buffered saline at pH 7.4 at 10 uM incubated for 16 hrs by PAMPA assay based TQ-S LC-MS/MS analysis; type: ADME; settings: read-out: permeability
Procedure, shortened: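 PAMPA with a 2% phosphatidylcholine-in-dodecane membrane. Compound at 10 µM in PBS pH 7.4 containing 1% BSA was incubated 16 h at 30 °C. Supernatants were diluted and quantified by LC-MS/MS.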

[5] = target: T1, B-cell lymphoma 6 protein
[6] = Toxicity in SCID mouse xenografted with human HT cells assessed as body weight loss at 50 mg/kg, po bid measured upto 22 days; type: organism-based; settings: in vivo, 528 h, time < 22 day
Procedure, shortened: (§1)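 HT cells grown in RPMI-1640 with 10% FBS, kept at 0.5-2 × 10^6 cells/mL. For implantation, 10^7 cells per 200 µL in serum-free RPMI plus an equal volume of Matrigel were injected subcutaneously at a single site in female SCID mice. At day 20, tumours of 0.4-0.6 cm³ were chosen, n=10 per group. Oral dosing at 50 mg/kg or vehicle was given every 12 h for 22 days (DMSO/Kolliphor HS15/PEG400/aqueous HPMC, 0.2 mL per 20 g).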

[7] = Toxicity in SCID mouse xenografted with human OCI-Ly1 cells assessed as noticeable adverse effects at 50 mg/kg, po measured for 12 to 24 hrs; type: organism-based; settings: in vivo, time 12-24 hrs
Procedure, shortened: (§2)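 Female SCID mice with subcutaneous OCI-Ly1 xenografts (1.5×10^7 cells in serum-free IMDM/Matrigel; tumours 0.4-0.6 cm³ at day 20) received one oral dose of 50 mg/kg or vehicle (DMSO/Kolliphor HS15/PEG400/HPMC). Groups of n=3 were sampled at 12, 16 and 24 h. Tumour lysates were analysed by Wes capillary electrophoresis, with BCL6 normalised to GAPDH.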

[8] = test system: HT; experiment: Antitumor activity against human HT cells xenografted in SCID mouse assessed as reduction in tumor growth at 50 mg/kg, po bid measured upto 22 days; type: functional, organism-based; settings: time <= 22.0 day; procedure, shortened: as §1
[9] = Toxicity in BALB/c mouse at 1 mg/kg, iv or 5 mg/kg, po measured upto 24 hrs post-dose; type: organism-based; settings: in vivo
[10] = test system: HT; experiment: Downregulation of BCL6 levels in human HT cells xenografted in SCID mouse at 50 mg/kg, po bid measured for 4 to 12 hrs post-dose by capillary electrophoresis method; type: functional, organism-based; settings: time lower 4.0 hrs, time upper […]
Procedure, shortened: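 Female SCID mice bearing subcutaneous HT xenografts (10^7 cells with Matrigel) were dosed orally at 50 mg/kg BID, every 12 h, for 22 days; vehicle was DMSO/Kolliphor HS15/PEG400/1.25% HPMC. Tumours were taken 4 and 12 h after the final dose, snap-frozen and bead-homogenised in Tris/Triton lysis buffer. Lysates at 0.0875 mg/ml were run on Wes capillary electrophoresis, with BCL6 normalised to GAPDH.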

[11] = test system: OCI-Ly1; experiment: Downregulation of BCL6 levels in human OCI-Ly1 cells xenografted in SCID mouse at 50 mg/kg, po measured for 12 to 24 hrs by capillary electrophoresis method; type: functional, organism-based; settings: time lower […], time upper 24.0 hrs; procedure, shortened: as §2
[12] = Kinetic aqueous solubility of the compound in 1% DMSO/PBS at pH 7.4 incubated for 2 hrs by UV-vis detection based HPLC analysis; type: physicochemical; settings: PBS with 1% DMSO, read-out: Kinetic_solubility
Procedure, shortened: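 A 10 mM DMSO stock was diluted into PBS pH 7.4 to 100 µM final with 1% DMSO, shaken 2 h at 20 °C and centrifuged. The supernatant was mixed with DMSO and measured by HPLC-UV on a 5 min water:methanol gradient with 0.1% formic acid at 30 °C, against an external standard from the same stock.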

| EC50 [1] | SMILES | further results |
| --- | --- | --- |
| 0.0098 µM | C[C@H]1C[C@@H](N(C)C)CN(c2ncc(Cl)c(Nc3ccc4c(c3)c3c(c(=O)n4C)OCC(F)(F)[C@H](C4CC4)N3)n2)C1 | – |
| > 2 µM | C[C@H]1C[C@H](O)CN(c2ncc(Cl)c(Nc3ccc4c(c3)c3c(c(=O)n4C)OCC(F)(F)[C@H](C4CC4)N3)n2)C1 | – |
| > 2 µM | Cn1c(=O)c2c(c3cc(Nc4nc(N5CCC(F)(F)[C@H](O)C5)ncc4Cl)ccc31)N[C@@H](C1CC1)C(F)(F)CO2 | – |
| 0.0063 µM | C[C@H]1CCCN(c2ncc(Cl)c(Nc3ccc4c(c3)c3c(c(=O)n4C)OCC(F)(F)[C@H](C4CC4)N3)n2)C1 | – |
| – | C[C@@H]1CN(c2ncc(Cl)c(Nc3ccc4c(c3)n(CCC(C)(C)O)c(=O)n4C)n2)C[C@H](C)C1(F)F | CLH [2]: 22%; Cmax [3]: 1.58 µM; Papp at 16 h, 10 µM [4]: 330 nm/s |
| > 2 µM | CC(=O)N[C@H]1C[C@@H](C)CN(c2ncc(Cl)c(Nc3ccc4c(c3)c3c(c(=O)n4C)OCC(F)(F)[C@H](C4CC4)N3)n2)C1 | – |
| > 2 µM | C[C@@H]1C[C@H](O)CN(c2ncc(Cl)c(Nc3ccc4c(c3)c3c(c(=O)n4C)OCC(F)(F)[C@H](C4CC4)N3)n2)C1 | Papp at 16 h, 10 µM [4]: 160 nm/s; EC50 [5]: > 2 µM |
| 0.0326 µM | C[C@@H]1CCCN(c2ncc(Cl)c(Nc3ccc4c(c3)c3c(c(=O)n4C)OCC(F)(F)[C@H](C4CC4)N3)n2)C1 | – |
| > 2 µM | Cn1c(=O)c2c(c3cc(Nc4nc(N5CCC(F)(F)[C@H](CO)C5)ncc4Cl)ccc31)N[C@@H](C1CC1)C(F)(F)CO2 | – |
| > 2 µM | Cn1c(=O)c2c(c3cc(Nc4nc(N5CCC[C@H](O)C5)ncc4Cl)ccc31)N[C@@H](C1CC1)C(F)(F)CO2 | – |
| > 2 µM | C[C@@H]1C[C@@H](O)CN(c2ncc(Cl)c(Nc3ccc4c(c3)c3c(c(=O)n4C)OCC(F)(F)[C@H](C4CC4)N3)n2)C1 | – |
| 0.276 µM | Cn1c(=O)n(CCC(C)(C)O)c2cc(Nc3nc(N4CCC(F)(F)C(O)C4)ncc3Cl)ccc21 (racemic) | – |
| > 2 µM | Cn1c(=O)c2c(c3cc(Nc4nc(N5CCC[C@@H](O)C5)ncc4Cl)ccc31)N[C@@H](C1CC1)C(F)(F)CO2 | – |
| 0.0022 µM | CC(=O)N[C@@H]1C[C@H](C)CN(c2ncc(Cl)c(Nc3ccc4c(c3)c3c(c(=O)n4C)OCC(F)(F)[C@H](C4CC4)N3)n2)C1 | – |
| > 2 µM | C[C@@H]1C[C@H](N(C)C)CN(c2ncc(Cl)c(Nc3ccc4c(c3)c3c(c(=O)n4C)OCC(F)(F)[C@H](C4CC4)N3)n2)C1 | – |
| 0.035 µM | C[C@H]1C[C@@H](O)CN(c2ncc(Cl)c(Nc3ccc4c(c3)n(CCC(C)(C)O)c(=O)n4C)n2)C1 (relative stereo) | – |
| 0.0071 µM | Cn1c(=O)c2c(c3cc(Nc4nc(N5CCC(F)(F)[C@@H](O)C5)ncc4Cl)ccc31)N[C@@H](C1CC1)C(F)(F)CO2 | – |
| 0.0027 µM | Cn1c(=O)c2c(c3cc(Nc4nc(N5CCC(F)(F)[C@@H](CO)C5)ncc4Cl)ccc31)N[C@@H](C1CC1)C(F)(F)CO2 | solubility kinetic at 2 h [12]: 13 µM (≈ 7.58 µg/mL); Papp at 16 h, 10 µM [4]: 210 nm/s |

| SMILES | EC50 [1] | further results |
| --- | --- | --- |
| C[C@H]1C[C@@H](O)CN(c2ncc(Cl)c(Nc3ccc4c(c3)c3c(c(=O)n4C)OCC(F)(F)[C@H](C4CC4)N3)n2)C1 | 0.0007 µM | CLH [2]: 6%; Cmax [3]: 3.95 µM; Activity [6]: Non-Toxic; Activity [7]: Non-Toxic; Activity [8]: Active; Activity [9]: Non-Toxic; EC50 [5]: 0.001 µM; Activity [10]: Active; Activity [11]: Active |
